Bioassay records deposited in PubChem by several laboratories.
A selection: hits, their analogues and other compounds. The true share with any hit is near 1.3%.
UCH37 DUB inh – inhibitors of human UCH37 deubiquitinase, primary screen, biochemical, Ub-AMC cleavage, fluorescence; Ubiquitin carboxyl-terminal hydrolase isozyme L5 (Homo sapiens), Q9Y5K5; purified proteasome/UCH37; inhibition, % (concentration not given with the values); 330,000 tested, 0.33% active;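 active means mean inhibition over replicate wells above about 20%, limit read from the data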;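 further: 0% = compound-free wells with enzyme and 100% = wells lacking proteasome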
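system = Proteasome-associated human UCH37 deubiquitinase | amount = 0.15 nM proteasome as dispensed | medium = pH 7.4 Tris-HCl (50 mM) with ovalbumin, ATP-MgCl2, DTT | incubation = 30 min preincubation with enzyme, 25 min cleavage at room temperature | detection = AMC fluorescence 355/460 nm | read-out basis = percent inhibition | controls = no-proteasome and no-compound wells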
NSD2 inh – NSD2 histone methyltransferase inhibitors, primary screen, biochemical, AlphaScreen, single concentration, set 2; 310,000 tested, 0.54% active; NSD2 peptide methylation, 120 min; inhibition, % at 12.5 µM; in the data active means inhibition above about 50%
Target sequence (O96028 whole entry, looked up): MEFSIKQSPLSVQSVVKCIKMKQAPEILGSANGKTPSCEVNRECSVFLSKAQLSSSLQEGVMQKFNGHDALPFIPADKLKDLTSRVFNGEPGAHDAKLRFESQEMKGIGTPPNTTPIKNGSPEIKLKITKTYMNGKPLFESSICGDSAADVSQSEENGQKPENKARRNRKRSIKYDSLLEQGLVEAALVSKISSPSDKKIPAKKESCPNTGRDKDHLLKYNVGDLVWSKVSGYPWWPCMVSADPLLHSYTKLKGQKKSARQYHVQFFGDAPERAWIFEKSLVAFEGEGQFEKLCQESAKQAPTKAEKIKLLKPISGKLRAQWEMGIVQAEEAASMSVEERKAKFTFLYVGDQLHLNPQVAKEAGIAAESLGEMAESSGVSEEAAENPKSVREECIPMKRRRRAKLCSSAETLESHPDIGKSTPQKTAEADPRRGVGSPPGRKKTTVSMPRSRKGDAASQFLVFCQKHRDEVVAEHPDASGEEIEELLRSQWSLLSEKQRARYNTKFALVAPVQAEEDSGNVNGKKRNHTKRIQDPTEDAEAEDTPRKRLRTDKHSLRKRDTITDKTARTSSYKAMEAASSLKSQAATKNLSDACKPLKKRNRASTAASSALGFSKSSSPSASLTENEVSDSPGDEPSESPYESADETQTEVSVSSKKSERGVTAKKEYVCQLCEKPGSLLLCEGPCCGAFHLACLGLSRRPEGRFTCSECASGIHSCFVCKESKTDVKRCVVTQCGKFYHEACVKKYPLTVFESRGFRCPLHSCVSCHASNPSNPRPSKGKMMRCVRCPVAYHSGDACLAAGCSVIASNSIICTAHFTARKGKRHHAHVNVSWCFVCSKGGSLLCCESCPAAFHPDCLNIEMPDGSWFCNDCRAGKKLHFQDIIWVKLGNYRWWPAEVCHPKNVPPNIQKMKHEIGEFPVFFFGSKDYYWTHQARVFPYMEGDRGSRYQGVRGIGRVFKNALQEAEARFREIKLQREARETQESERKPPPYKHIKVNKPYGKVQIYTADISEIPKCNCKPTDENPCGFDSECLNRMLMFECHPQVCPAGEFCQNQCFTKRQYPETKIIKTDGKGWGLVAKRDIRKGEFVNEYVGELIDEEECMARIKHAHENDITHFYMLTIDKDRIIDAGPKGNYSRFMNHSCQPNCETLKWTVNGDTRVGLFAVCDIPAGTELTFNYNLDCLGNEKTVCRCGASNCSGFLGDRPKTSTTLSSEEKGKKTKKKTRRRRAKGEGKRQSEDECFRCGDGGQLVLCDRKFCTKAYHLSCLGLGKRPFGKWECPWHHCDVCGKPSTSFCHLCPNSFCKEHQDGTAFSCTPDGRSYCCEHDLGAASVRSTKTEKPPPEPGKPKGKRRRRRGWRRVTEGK
LEDGF integ inh – blockers of LEDGF/p75-dependent integrase strand transfer – biochemical, TR-FRET, high throughput, primary screen; inhibition, % at 3.7 µM; TR-FRET IN-LEDGF/p75 DNA integration, Eu/Cy5; 370,000 tested, 0.64% active; AID 743269, 2014;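 active means inhibition above the screen-wide mean plus 3 SD, cut at about 13% in these data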;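 further: signal is the Cy5 over europium emission ratio at 671 and 618 nm; 0% = plate median of compound wells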
TDP2 absorb – human TDP2 enzyme inhibitors, primary screen, biochemical, epi absorbance, recombinant enzyme; Tyrosyl-DNA phosphodiesterase 2 (Homo sapiens), O95551; T5PNP hydrolysis, p-nitrophenol absorbance 415 nm; inhibition, % at 12.8 µM; 370,000 tested, 0.34% active;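 active means inhibition above the mean of all tested compounds plus 3 SD, set per campaign, cut at about 25% in these data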;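 further: 0% = DMSO with enzyme and 100% = buffer with substrate but no TDP2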
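Assay system: Recombinant human TDP2 | Quantity: 120 nM TDP2 per well | Incubation: 2 h at 37 °C | Signal: Epi absorbance | Evaluation: Percent inhibition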
Casp6 inh – human caspase-6 inhibitors, primary screen, biochemical, VEID-R110 fluorescence, single point, set 2. purified caspase-6, Z-VEID-R110 cleavage fluorescence. inhibition, % at 12.5 µM. 350,000 tested, 0.53% active. AID 686996, 2013;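 active means mean inhibition across replicates at least about 35%, with every replicate also reaching that limit, limit read from the data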;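 further: 0% = median of neutral control wells and 100% = no fluorescence left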
IN multimer up – HIV-1 IN multimer formation enhancers, counter-screen for LEDGF/p75 integration inhibitor project, biochemical, TR-FRET | shares compounds with LEDGF integ inh | TR-FRET HIV-1 integrase multimerization | activation, % at 7.7 µM | 2,000 tested, 17% active | AID 1053131, 2014; in the data active means activation above about 8.9%
TRFRET interf – TR-FRET optical interference artefacts, confirmation, artefact control for LEDGF/p75-dependent integration inhibitor project, biochemical, HIV-1 IN multimerization; 2,000 tested, under 10 active; TR-FRET optical interference counterscreen; inhibition, % at 7.7 µM; shares compounds with LEDGF integ inh;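 active means inhibition above the mean over all tested compounds plus 3 SD, which no compound reached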;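 further: 0% = integrase with antibodies and DMSO and 100% = antibodies without integrase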
LEDGF integ conf – inhibitors of HIV-1 IN-LEDGF/p75 DNA integration, confirmation, biochemical, TR-FRET; AID 1053136, 2014; TR-FRET LEDGF/p75-dependent HIV-1 integration; shares compounds with LEDGF integ inh; inhibition, % at 3.7 µM; 2,000 tested, 36% active; in the data active means inhibition above about 14%
* marks the source's active call; other numbers are inactive results; · = no result shown.

SMILES	UCH37 DUB inh	NSD2 inh	LEDGF integ inh	TDP2 absorb	Casp6 inh	IN multimer up	TRFRET interf	LEDGF integ conf
CCN(CC)c1ccc(N=Cc2ccc(N(CC)CC)cc2O)cc1	·	4.1	15.1*	7.8	·	6.2	-22.4	-6.2
CCN(CC)C(=O)COc1ccc(C(C)=NNC(=O)c2ccccc2-n2cccc2)cc1	-0.3	·	·	·	·	·	·	·
CCC(=O)Nc1cccc(NC(=O)c2ccccc2Cl)c1	1.7	-2.4	56.2*	6.1	0.5	0.8	-4.0	1.1
CCOc1ccc(NC(=O)CC(NC(C)=O)c2ccccc2)cc1S(=O)(=O)N1CCCC1 (configuration not stated)	1.7	-1.4	14.0*	-10.0	-0.9	0.3	-1.5	-1.9
CC1CCN(CCCNC(=O)C2CC(=O)N(C3CCCCCC3)C2)CC1 (configuration not stated)	-0.9	-2.7	0.1	6.4	·	·	·	·
COC(=O)c1cc2c(-c3ccccc3)c(C)c3ccccn3c-2c1C(=O)OC	-0.9	6.7	3.4	-1.6	·	·	·	·
COc1cc(NC(=O)c2cc(Cl)ccc2Cl)ccc1-c1cc2ccccc2oc1=O	-64.8	-2.5	34.6*	1.2	·	1.2	-5.8	-2.6
O=C(O)CCCN1C(=O)/C(=C\c2ccco2)SC1=S	5.3	100.6*	34.6*	0.1	32.0	7.2	-25.7	39.8*
CCC(C)(C)NC(=O)C(c1cccc(OC)c1OC)N(C(=O)CCC(=O)Nc1cc(C)on1)C(C)C (configuration not stated)	-2.0	30.1	15.9*	1.0	-1.5	-0.6	3.2	-14.2
COc1ccc(C=NNC(=O)CNC(=O)c2ccncc2)cc1OC	4.9	·	·	·	·	·	·	·
COC(=O)NN=C(C)c1ccccc1Br	-0.6	·	·	·	·	·	·	·
Cc1c(C(=O)N2CCN(C)CC2)oc2ccc(Br)cc12	-0.3	2.5	-4.9	-5.3	2.1	·	·	·
CCCn1nnc(NC(=O)/C=C/c2ccco2)n1	5.2	-1.9	5.8	9.2	1.0	·	·	·
O=C(/C=C/c1ccco1)Nc1ccccc1C(=O)Nc1cccc(C(=O)O)c1	7.2	6.2	24.8*	-9.3	13.4	4.2	-21.0	18.7*
O=[N+]([O-])c1cc(S(=O)(=O)Nc2ccc(Cl)cc2)ccc1NN=Cc1ccncc1	6.2	·	·	·	·	·	·	·
Cn1nnc(NC(=S)NC(=O)/C=C/c2ccco2)n1	4.4	19.3	13.6*	2.1	15.7	6.3	-22.3	10.9
CN(C)Cc1c(C(=O)NN=CCCc2ccccc2)nnn1-c1nonc1N	-0.8	·	·	·	·	·	·	·
O=C(Cc1csc(N2CCOCC2)n1)NN=Cc1cccc(O)c1	0.8	·	·	·	·	·	·	·
O=C(c1ccccc1)c1ccc2nc(-c3ccco3)c(-c3ccco3)nc2c1	-116.8	9.4	17.6*	15.1	11.0	1.8	-6.5	35.3*
O=C(CCCN1C(=O)/C(=C/c2ccco2)SC1=S)Nc1ccccc1C(=O)O	5.6	·	38.5*	9.7	61.7*	9.7*	-35.7	26.5*
Cc1ccc2[nH]c(=O)c(-c3nc4cc(C)ccn4c3NCc3ccco3)cc2c1	4.0	·	·	·	·	·	·	·
Cc1cc(C)cc(Oc2ccccc2C=NO)c1	5.1	·	·	·	·	·	·	·
O=c1cc(C(F)(F)F)nc(-n2[nH]c3c(c2=O)CCCC3)[nH]1	-1.4	-0.9	16.7*	-6.1	·	2.8	-9.9	-10.9
O=C(Cn1cncn1)NCc1ccc(Cl)cc1	2.2	-1.9	18.9*	-5.0	·	0.1	-0.7	-1.1
Cc1cc(N2C(=O)Cc3ccccc3C2=O)ccc1C(C)C	8.2	0.2	2.8	-1.7	21.3	·	·	·
SMILES	UCH37 DUB inh	NSD2 inh	LEDGF integ inh	TDP2 absorb	Casp6 inh	IN multimer up	TRFRET interf	LEDGF integ conf
O=C(CN1C(=O)S/C(=C\c2cccs2)C1=O)Nc1ccc(C(=O)O)c(O)c1	13.4	27.5	-3.2	-12.3	17.3	·	·	·
O=C(c1ccc(=O)oc1)N1CCOCC1	-9.9	-2.8	29.2*	8.8	·	5.7	-28.7	58.3*
O=C1NC(=O)/C(=C/c2ccco2)N1	7.3	·	-0.4	0.0	0.2	·	·	·
Cc1cc(-c2ccc(C=Nn3cnnc3)o2)c([N+](=O)[O-])cc1C	9.3	·	·	·	·	·	·	·
COc1ccc(OC)c(N2C(=O)[C@@H]3C(c4ccccc4Cl)=NO[C@@H]3C2=O)c1	5.9	6.1	22.9*	-5.2	·	4.0	-20.0	26.0*
CC(=NNC(=O)c1ccc(CN2CCOCC2)cc1)c1cccc([N+](=O)[O-])c1	-4.3	·	·	·	·	·	·	·
Cc1ccc(C(=O)NN=C2CCSC2)cc1[N+](=O)[O-]	5.2	·	·	·	·	·	·	·
NC(=O)C1(c2ccccc2)CCC(=O)N1c1ccccc1 (configuration not stated)	2.4	10.5	34.9*	0.9	-0.5	1.1	-3.8	-1.3
O=C(NC(NC1CCS(=O)(=O)C1)C(=O)c1cccs1)c1ccccc1 (configuration not stated)	2.3	·	2.8	2.0	·	·	·	·
COc1cc(C(=O)O)c2c(c1C)OC(=O)c1c(C)cc(O)c(C=O)c1O2	3.9	·	16.8*	6.2	·	-0.3	1.5	37.5*
CC(=O)NC(CC(=O)Nc1ccc(S(=O)(=O)N2CCCCC2)cc1)c1ccccc1 (configuration not stated)	5.3	-1.2	-1.0	3.6	-0.1	·	·	·
Cc1cc(C)c(OC2(c3ccccc3)OC(=O)c3ccccc32)c(C)c1 (configuration not stated)	2.3	6.4	31.0*	1.9	·	2.6	-9.3	-4.9
CCOc1ccc(C=NOCC(=O)NC(c2ccccc2)c2ccccc2)cc1	3.5	·	·	·	·	·	·	·
CSc1nncc(C(C)=NNc2ccccc2C)n1	7.6	·	·	·	·	·	·	·
COc1cccc(C(C)(O)c2nc(-c3ccc(Cl)cc3)cs2)c1 (configuration not stated)	·	-9.5	-4.1	-0.4	2.5	·	·	·
COc1nc(NN=Cc2ccc(-c3ccccc3[N+](=O)[O-])o2)nc(N2CCOCC2)n1	3.6	·	·	·	·	·	·	·
O=C(Cn1c(=O)sc2ccccc21)NCc1ccccn1	1.4	·	18.6*	3.5	1.3	-0.2	1.0	0.8
Cc1cc(C(C)(C)C)cc(C)c1S(=O)(=O)N1CCN(C(=O)c2cc([N+](=O)[O-])c[nH]c2=O)CC1	6.1	9.8	28.4*	5.1	5.2	0.6	-1.7	-6.5
